Experimental data published in ChEMBL document CHEMBL2177067 (J Med Chem, 2012).
In brackets after ≈: the same amount, converted by molar mass.

Key:
[1] = Inhibition of Staphylococcus aureus ATCC 25923 replicative DnaB helicase-mediated ATP-dependent dissociation of Hel-5'FAM:Hel-3'BHQ by FRET assay
Summary of the method: (§1)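 Unwinding was read by FRET as helicase-driven, ATP-dependent dissociation of annealed Hel-5′FAM and Hel-3′BHQ oligonucleotides, one fluorescent and the other quencher-labelled. The replicative helicases were prepared as described earlier.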

[2] = target: T1, Replicative DNA helicase (Bacillus anthracis, UniProt A0A6L8Q2B7); experiment: Inhibition of Bacillus anthracis Sterne 34F2 replicative DNA helicase-mediated ATP-dependent dissociation of Hel-5'FAM:Hel-3'BHQ by FRET assay; parameters: species or system Bacillus anthracis str. Sterne; summary of the method: as §1
T1 sequence (A0A6L8Q2B7 whole entry): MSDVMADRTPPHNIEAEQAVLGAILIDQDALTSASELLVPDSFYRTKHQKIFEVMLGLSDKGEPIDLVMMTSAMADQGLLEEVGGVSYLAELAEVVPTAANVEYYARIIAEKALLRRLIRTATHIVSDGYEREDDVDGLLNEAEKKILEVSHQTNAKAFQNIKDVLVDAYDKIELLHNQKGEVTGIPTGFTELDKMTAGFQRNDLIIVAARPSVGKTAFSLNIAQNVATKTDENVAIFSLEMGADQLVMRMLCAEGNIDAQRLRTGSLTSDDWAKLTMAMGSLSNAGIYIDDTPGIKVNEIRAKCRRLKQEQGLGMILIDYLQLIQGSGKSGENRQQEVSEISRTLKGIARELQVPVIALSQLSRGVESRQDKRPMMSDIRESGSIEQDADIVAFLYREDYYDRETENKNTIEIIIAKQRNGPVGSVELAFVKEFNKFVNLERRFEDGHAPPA

[3] = Selectivity index, ratio of CC50 for human HeLa cells to MIC for Staphylococcus aureus ATCC 25923; type: functional
Summary of the method: (§2)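 Selectivity index is HeLa CC50 (MTS assay) divided by the bacterial MIC.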

[4] = test system: HeLa; experiment: Cytotoxicity against human HeLa cells by MTS assay; type: cell-based
[5] = Selectivity index, ratio of CC50 for human HeLa cells to MIC for Bacillus anthracis; type: functional; summary of the method: as §2
[6] = test system: Staphylococcus aureus; experiment: Antibacterial activity against Staphylococcus aureus ATCC 25923 by broth microdilution method; type: functional
[7] = test system: Bacillus anthracis; experiment: Antibacterial activity against Bacillus anthracis by broth microdilution method; type: functional
[8] = test system: Staphylococcus aureus; experiment: Antibacterial activity against Staphylococcus aureus ATCC 25923 by broth microdilution method in presence of reserpine; type: functional

Row | Structure (SMILES) | IC50 [1] [µM] | IC50 [2] [µM] | Selectivity Index [3] | CC50 [4] [µM] | Selectivity Index [5] | MIC [6] [µM] | MIC [7] [µM] | MIC [8] [µM]
1 | Cc1c(CCC(=O)O)c(=O)oc2cc(OCc3nccc4ccccc34)ccc12 | > 100 | > 100 | – | – | – | – | – | –
2 | Cc1c(CCC(=O)O)c(=O)oc2c(C)c(OCc3ccc(-c4ccc(F)cc4)cc3)ccc12 | 3.7 | 5.1 | 6.4 | 19.2 | >24 | 3 (≈ 1.34 µg/mL) | < 0.8 | –
3 | Cc1c(CCC(=O)O)c(=O)oc2c(C)c(OCc3ccc(-c4ccc(F)cc4F)cc3)ccc12 | 4.9 | 9 | – | – | – | > 100 | > 100 | –
4 | Cc1c(CCC(=O)O)c(=O)oc2c(C)c(OCc3nccc4ccccc34)ccc12 | > 100 | > 100 | – | – | – | – | – | –
5 | CC(=O)NCCNC(=O)CCc1c(C)c2ccc(OCc3ccc(-c4ccccc4)cc3)c(C)c2oc1=O | > 100 | > 100 | – | – | – | – | – | –
6 | Cc1c(OCc2ccc(-c3ccccc3)cc2)ccc2cc(CCC(=O)O)c(=O)oc12 | 14 | 21 | 2.5 | > 100 | >40 | > 100 | – | > 100
7 | Cc1c(CCC(=O)O)c(=O)oc2cc(OCc3ccc(-c4ccccc4)cc3)ccc12 | 6 | 9.7 | 6.8 | 21.2 | 8.5 | 3.12 (≈ 1.3 µg/mL) | 2.5 (≈ 1.04 µg/mL) | –
8 | C=CCOc1ccc2c(C)c(CCC(=O)O)c(=O)oc2c1C | > 100 | > 100 | – | – | – | – | – | –
9 | C#CCOc1ccc2c(C)c(CCC(=O)O)c(=O)oc2c1C | > 100 | > 100 | – | – | – | – | – | –
10 | Cc1c(CCC(=O)O)c(=O)oc2c(C)c(OCc3ccc(-c4ccccc4C#N)cc3)ccc12 | 4.6 | 3.8 | 7.8 | 19.5 | 15.6 | 2.5 (≈ 1.13 µg/mL) | 1.25 (≈ 0.567 µg/mL) | –
11 | CCc1c(OCc2ccc(-c3ccccc3)cc2)ccc2c(C)c(CCC(=O)O)c(=O)oc12 | – | 2 | 8.4 | 42 | 34 | 5 (≈ 2.21 µg/mL) | 1.25 (≈ 0.553 µg/mL) | –
12 | Cc1c(CCC(=O)NCCN(C)C)c(=O)oc2c(C)c(OCc3ccc(-c4ccccc4)cc3)ccc12 | 1.7 | 1.8 | 0.22 | 1.1 | 0.44 | 5 (≈ 2.49 µg/mL) | 2.5 (≈ 1.25 µg/mL) | –
13 | Cc1c(CCC(=O)O)c(=O)oc2c(C)c(OCc3ccccc3-c3ccccc3)ccc12 | 9 | 10.2 | 0.4 | 4.4 | 1.8 | 10 (≈ 4.28 µg/mL) | 2.5 (≈ 1.07 µg/mL) | –
14 | Cc1c(CCC(=O)O)c(=O)oc2c(C)c(OCc3ccncc3)ccc12 | > 100 | > 100 | – | – | – | – | – | –
